From ChEMBL document CHEMBL4715923, “Investigation on the Anticancer Activity of Symmetric and Unsymmetric Cyclic Sulfamides” (ACS Med Chem Lett, 2021)
The source made the active and inactive calls. The rule behind the calls is not given here.

How the values were obtained:
[1] = system: Panel NCI-60 (60 carcinoma cell lines); experiment: Cytotoxicity against human Panel NCI-60 (60 carcinoma cell lines) assessed as reduction in cell growth incubated for 48 hrs by SRB assay; type: functional, cell-based
In short: (§1)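 Cells kept in RPMI 1640 with 5% FBS and 2 mM L-glutamine at 37 °C in 5% CO2, periodically tested for Mycoplasma. After plating, cells were held 1 day without drug, and time-zero plates were read. Compounds in DMSO were added at 10^-4 to 10^-8 M (five 10-fold steps), with DMSO-only controls, for 48 h. Cells were then TCA-fixed and stained with sulforhodamine B, and absorbance was read. GI50 was derived from time-zero, control and treated absorbances; LC50 is the mean of two independent experiments.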

RPMI-8226 = experiment: Cytotoxicity against human RPMI-8226 cells assessed as reduction in cell growth incubated for 48 hrs by SRB assay; type: functional, cell-based; in short: as §1
A549 [2] = experiment: Cytotoxicity against human A549 cells assessed as loss of cell morphological changes at 1 uM; type: functional, cell-based
In short: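 A549 cells grown overnight were exposed to 1 μM compound or DMSO vehicle, and changes in cell morphology were recorded.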

A549 [3] = experiment: Induction of apoptosis in human A549 cells assessed as effect on caspase activation; type: functional, cell-based
A549 [4] = experiment: Inhibition of colony formation in human A549 cells grown under anchorage-independent soft-agar condition incubated for 9 days and subsequent media replenishment for every 3 days by crystal violet staining based light microscopy assay; settings: dose 10-50 µM, time 9.0 day
SF-295 = experiment: Cytotoxicity against human SF-295 cells assessed as reduction in cell growth incubated for 48 hrs by SRB assay; type: functional, cell-based; in short: as §1
MDA-MB-468 = experiment: Cytotoxicity against human MDA-MB-468 cells assessed as reduction in cell growth incubated for 48 hrs by SRB assay; type: functional, cell-based; in short: as §1
PC-3 = experiment: Cytotoxicity against human PC-3 cells assessed as reduction in cell growth incubated for 48 hrs by SRB assay; type: functional, cell-based; in short: as §1
HCT-116 = experiment: Cytotoxicity against human HCT-116 cells assessed as reduction in cell growth incubated for 48 hrs by SRB assay; type: functional, cell-based; in short: as §1
A549 [5] = experiment: Induction of cellular senescence in human A549 cells assessed as increase in SA-beta-Gal accumulation in cells at 10 to 50 uM incubated for overnight by microscopic analysis; type: functional, cell-based; settings: dose 10-50 µM
OVCAR-4 = experiment: Cytotoxicity against human OVCAR-4 cells assessed as reduction in cell growth incubated for 48 hrs by SRB assay; type: functional, cell-based; in short: as §1
A549 [6] = experiment: Inhibition of cell migration in human A549 cells incubated for 24 hrs by phase contrast microscopy based relative wound healing/cell migration assay to control; type: functional; settings: dose 0-50 µM
In short: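 Scratches were made in A549 monolayers. Cells were then grown in medium containing compound (0–50 μM) or DMSO vehicle, and wound closure was imaged by phase-contrast microscopy.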

A549 [7] = experiment: Induction of cell cycle arrest in human A549 cells assessed as increase in subG1 phase accumulation incubated for 48 hrs by PI based flow cytometry; type: functional
In short: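 A549 cells were exposed for 48 h, stained with propidium iodide and analysed by flow cytometry for cell cycle distribution and the sub-G1 (dead cell) fraction.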

A549 [8] = experiment: Cytotoxicity against human A549 cells assessed as reduction in cell growth at 10 uM incubated for 36 hrs by MTT assay relative to control; type: functional
In short: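 A549 cells were treated with 10 μM compound or DMSO vehicle, and growth inhibition was followed over time, with a 36 h time point.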

Coagulation factor X = Coagulation factor X (Homo sapiens, UniProt P00742); experiment: Inhibition of human factor Xa using […] as substrate by chromogenic assay
Chain of Coagulation factor X (P00742 41-179 limits assumed): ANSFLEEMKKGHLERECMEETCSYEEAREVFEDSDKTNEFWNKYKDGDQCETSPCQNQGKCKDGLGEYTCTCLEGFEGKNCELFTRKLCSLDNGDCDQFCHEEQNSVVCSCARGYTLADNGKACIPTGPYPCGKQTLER
Chain of Coagulation factor X (P00742 235-488 limits assumed): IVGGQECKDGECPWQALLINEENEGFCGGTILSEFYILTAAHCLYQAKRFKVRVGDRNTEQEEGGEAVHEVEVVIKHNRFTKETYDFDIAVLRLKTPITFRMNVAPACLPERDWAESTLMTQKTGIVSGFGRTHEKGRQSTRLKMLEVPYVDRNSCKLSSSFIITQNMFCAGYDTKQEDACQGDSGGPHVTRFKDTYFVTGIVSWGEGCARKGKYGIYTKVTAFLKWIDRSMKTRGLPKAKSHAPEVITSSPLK

Structure (SMILES): O=S1(=O)N(Cc2ccccc2)[C@@H](Cc2ccccc2)[C@H](O)[C@H](O)[C@H](Cc2ccccc2)N1Cc1ccccc1
- inhibition [1]: Active
- inhibition (RPMI-8226): Active

Structure (SMILES): O=S1(=O)N(Cc2ccccc2)[C@H](Cc2ccccc2)[C@H](O)[C@H](O)[C@@H](Cc2ccccc2)N1Cc1ccccc1
- inhibition [1]: Active
- inhibition (RPMI-8226): Active

Structure (SMILES): O=S1(=O)N(Cc2ccccc2)[C@@H](Cc2ccccc2)C=C[C@H](Cc2ccccc2)N1Cc1ccccc1
- Activity (A549 [2]): Active
- Activity (A549 [3]): inactive
- inhibition (A549 [4]): Dose-dependent effect
- inhibition (SF-295): Active
- inhibition (MDA-MB-468): Active
- inhibition (PC-3): Active
- inhibition (HCT-116): Active
- Activity (A549 [5]): Active
- inhibition (OVCAR-4): Active
- inhibition (INH) (A549 [6]): 50%
- Activity (A549 [7]): Active
- inhibition at 10 µM (A549 [8]): 50%

Structure (SMILES): CC(=N)N1CCC(Oc2ccc3c(c2)C(=O)NS(=O)(=O)N3Cc2ccc3ccc(C(=N)N)cc3c2)CC1
- IC50 (Coagulation factor X): 0.4 nM

Structure (SMILES): O=S1(=O)N(Cc2ccccc2)[C@@H](Cc2ccccc2)[C@@H]2O[C@@H]2[C@H](Cc2ccccc2)N1Cc1ccccc1
- inhibition [1]: Active
- inhibition (RPMI-8226): Active
